From ChEMBL document CHEMBL4041484, “Semisynthesis and Structure-Activity Studies of Uncarinic Acid C Isolated from Uncaria rhynchophylla as a Specific Inhibitor of the Nucleation Phase in Amyloid β42 Aggregation” (J Nat Prod, 2016)
Calls of active or inactive are those of the source. The calls are words filed in the database; no cut-off is given here.

How the values were obtained:
[1] = target: Amyloid-beta precursor protein (Homo sapiens) (UniProt P05067); experiment: Inhibition of Abeta42 (unknown origin) aggregation at early stage incubated for 8 hrs by Thioflavin-T fluorescence assay
In short: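 Synthetic Aβ42 (250 μM stock in 0.1% NH4OH), final 25 μM, with compound at 50 μM final (5 mM ethanol stock) in PBS (50 mM sodium phosphate, 100 mM NaCl, pH 7.4), 37 °C for 8 h. An aliquot was mixed with 5.0 μM Th-T in 5.0 mM Gly-NaOH, pH 8.5, and read at ex 430/em 485 nm. Eight points were measured per time.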

[2] = Solubility of the compound in phosphate-buffered saline at pH 7.4 at 50 uM; type: physicochemical; conditions: buffer, pH 7.4, 50 µM
[3] = target: Amyloid-beta precursor protein (Homo sapiens) (UniProt P05067); experiment: Inhibition of HFIP pretreated Abeta42 (unknown origin) aggregation at nucleation phase assessed as time required for nucleation of Abeta42 at 50 uM by Thioflavin-T fluorescence assay
In short: (§1)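 Aβ42 was held at 250 μM in HFIP for 30 min at room temperature, sonicated 5 min, dried under reduced pressure, then redissolved in 0.1% NH4OH. It was incubated at 25 μM with compound at 50 μM in PBS, pH 7.4, at 37 °C, sampled periodically over time. Th-T (5.0 μM, Gly-NaOH pH 8.5) fluorescence was read at ex 430/em 485 nm. Means ± SD, n = 8.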

[4] = target: Amyloid-beta precursor protein (Homo sapiens) (UniProt P05067); experiment: Inhibition of HFIP pretreated Abeta42 (unknown origin) aggregation at elongation phase at 50 uM by Thioflavin-T fluorescence assay; in short: as §1
[5] = target: Amyloid-beta precursor protein (Homo sapiens) (UniProt P05067); experiment: Inhibition of HFIP pretreated Abeta42 (unknown origin) aggregation at nucleation phase at 50 uM by Thioflavin-T fluorescence assay; in short: as §1
[6] = target: Amyloid-beta precursor protein (Homo sapiens) (UniProt P05067); experiment: Inhibition of HFIP pretreated Abeta42 (unknown origin) aggregation at nucleation phase assessed as time delay for Abeta42 aggregation velocity at 50 uM by sedimentation assay
In short: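 HFIP-pretreated Aβ42 (25 μM) and compound (50 μM) were incubated in PBS, pH 7.4, at 37 °C over a time course. Samples were centrifuged at 15 000 rpm, 4 °C, 10 min. Supernatant Aβ42 was quantified by reversed-phase HPLC (ODS, 10–50% CH3CN in 0.1% NH4OH over 30 min, 1.0 mL/min, UV detection). Means ± SE, n = 2.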

Amyloid-beta precursor protein (Homo sapiens), sequence (P05067 whole entry): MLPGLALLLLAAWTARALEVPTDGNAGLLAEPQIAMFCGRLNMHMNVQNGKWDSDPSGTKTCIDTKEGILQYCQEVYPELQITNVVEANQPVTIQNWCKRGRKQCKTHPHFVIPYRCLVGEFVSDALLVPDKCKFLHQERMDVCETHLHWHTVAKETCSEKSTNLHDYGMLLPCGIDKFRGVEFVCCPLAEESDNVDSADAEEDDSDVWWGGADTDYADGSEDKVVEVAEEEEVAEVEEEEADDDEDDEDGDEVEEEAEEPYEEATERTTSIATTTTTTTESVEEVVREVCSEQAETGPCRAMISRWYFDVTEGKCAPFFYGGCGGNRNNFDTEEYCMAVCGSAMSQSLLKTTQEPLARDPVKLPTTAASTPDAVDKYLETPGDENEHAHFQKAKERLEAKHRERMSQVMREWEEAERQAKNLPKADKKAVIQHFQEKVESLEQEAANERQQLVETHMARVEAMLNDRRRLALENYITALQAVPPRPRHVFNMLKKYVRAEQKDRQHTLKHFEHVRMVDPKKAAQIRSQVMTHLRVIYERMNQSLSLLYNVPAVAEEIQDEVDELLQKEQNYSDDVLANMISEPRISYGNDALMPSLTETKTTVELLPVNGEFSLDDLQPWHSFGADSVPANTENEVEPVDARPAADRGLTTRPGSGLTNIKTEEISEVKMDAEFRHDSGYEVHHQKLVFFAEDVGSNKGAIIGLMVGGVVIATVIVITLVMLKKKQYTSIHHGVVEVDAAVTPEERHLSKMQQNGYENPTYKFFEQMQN

| Compound | inhibition [1] | solubility [2] | TIME [3] [h] | inhibition [4] | inhibition [5] | TIME [6] [h] |
| --- | --- | --- | --- | --- | --- | --- |
| COc1cc(/C=C/C(=O)OC[C@@]23CC[C@@]4(C(=O)O)CCC(C)(C)C[C@H]4C2=CC[C@@H]2[C@@]4(C)CC[C@H](O)C(C)(C)[C@@H]4CC[C@]23C)ccc1O | Active | Soluble | 10 |  |  |  |
| C[C@H]1[C@H](C)CC[C@]2(C(=O)O)CC[C@]3(C)C(=CC[C@@H]4[C@@]5(C)CC[C@H](O)C(C)(C)[C@@H]5CC[C@]43C)[C@H]12 |  |  |  | inactive | inactive |  |
| COc1cc(/C=C/C(=O)OC[C@@]23CC[C@@]4(CO)CC[C@@H](C)[C@H](C)[C@H]4C2=CC[C@@H]2[C@@]4(C)CC[C@H](O)C(C)(C)[C@@H]4CC[C@]23C)ccc1O |  |  |  | inactive | inactive |  |
| CC(=O)OC[C@@]12CC[C@@]3(C(=O)O)CC[C@@H](C)[C@H](C)[C@H]3C1=CC[C@@H]1[C@@]3(C)CC[C@H](O)C(C)(C)[C@@H]3CC[C@]12C |  |  |  | inactive | inactive |  |
| COc1cc(/C=C\C(=O)OC[C@@]23CC[C@@]4(C(=O)O)CC[C@@H](C)[C@H](C)[C@H]4C2=CC[C@@H]2[C@@]4(C)CC[C@H](O)C(C)(C)[C@@H]4CC[C@]23C)ccc1O | Active | Soluble | 10 |  |  |  |
| COC(=O)[C@]12CC[C@@H](C)[C@H](C)[C@H]1C1=CC[C@@H]3[C@@]4(C)CC[C@H](O)C(C)(C)[C@@H]4CC[C@@]3(C)[C@]1(COC(=O)/C=C/c1ccc(O)c(OC)c1)CC2 |  |  |  | inactive | inactive |  |
| COc1cc(/C=C\C(=O)OC[C@@]23CC[C@@]4(C(=O)O)CCC(C)(C)C[C@H]4C2=CC[C@@H]2[C@@]4(C)CC[C@H](O)C(C)(C)[C@@H]4CC[C@]23C)ccc1O | Active | Soluble | 10 |  |  |  |
| C[C@H]1[C@H](C)CC[C@]2(C(=O)O)CC[C@]3(CO)C(=CC[C@@H]4[C@@]5(C)CC[C@H](O)C(C)(C)[C@@H]5CC[C@]43C)[C@H]12 |  |  |  | inactive | inactive |  |
| COc1cc(/C=C/C(=O)OC[C@@]23CC[C@@]4(C(=O)O)CC[C@@H](C)[C@H](C)[C@H]4C2=CC[C@@H]2[C@@]4(C)CC[C@H](O)C(C)(C)[C@@H]4CC[C@]23C)ccc1O | Active | Soluble | 12 |  |  | 8 |
